According to ChEMBL document CHEMBL4725451, “Discovery of Tricyclic Xanthines as Agonists of the Cannabinoid-Activated Orphan G-Protein-Coupled Receptor GPR18” (ACS Med Chem Lett, 2020):
pEC50, pIC50: −log10 of the molar value. Calls of active or inactive are those of the source. No cut-off for these calls is given here.

Columns and labels:
[1] = biological target: T1, N-arachidonyl glycine receptor (Homo sapiens, UniProt Q14330); test: (§1) Agonist activity at Prolink1-tagged human GPR18 receptor expressed in CHO cells assessed as induction of beta-arrestin recruitment after 90 mins by beta-galactosidase based topcount luminescence analysis; assay type: cell-based
T1 sequence (Q14330 whole entry): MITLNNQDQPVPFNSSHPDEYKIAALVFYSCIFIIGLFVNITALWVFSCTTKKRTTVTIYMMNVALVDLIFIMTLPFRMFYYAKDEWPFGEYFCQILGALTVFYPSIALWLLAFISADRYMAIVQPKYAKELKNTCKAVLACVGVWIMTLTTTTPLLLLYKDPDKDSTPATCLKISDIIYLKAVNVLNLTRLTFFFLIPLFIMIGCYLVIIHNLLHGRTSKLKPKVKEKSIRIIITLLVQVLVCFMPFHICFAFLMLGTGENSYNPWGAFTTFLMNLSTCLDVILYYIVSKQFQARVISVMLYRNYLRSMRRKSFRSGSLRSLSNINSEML

[2] = biological target: T2, N-arachidonyl glycine receptor (Homo sapiens) (UniProt Q14330); test: Agonist activity at Prolink1-tagged human GPR18 receptor expressed in CHO cells assessed as induction of beta-arrestin recruitment at 10 uM after 90 mins by beta-galactosidase based topcount luminescence analysis relative to control; assay type: cell-based
T2 sequence (whole entry): T1 sequence (Q14330 whole entry)
In short: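 CHO cells stably expressing human GPR18, β-arrestin enzyme-complementation assay with luminescence read-out. Test compound at 10 μM single concentration; signal normalized to that of 10 μM Δ9-THC.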

[3] = biological target: T1, N-arachidonyl glycine receptor; test: Antagonist activity at Prolink1-tagged human GPR18 receptor expressed in CHO cells assessed as inhibition of THC-induced beta arrestin recruitment after 90 mins by beta-galactosidase based topcount luminescence analysis; assay type: functional, cell-based
[4] = biological target: T3, G-protein coupled receptor 55 (Homo sapiens, UniProt Q9Y2T6); test: Agonist activity at Prolink1-tagged human GPR55 receptor expressed in CHO cells assessed as induction of beta-arrestin recruitment after 90 mins by beta-galactosidase based topcount luminescence analysis; assay type: cell-based
T3 sequence (Q9Y2T6 whole entry): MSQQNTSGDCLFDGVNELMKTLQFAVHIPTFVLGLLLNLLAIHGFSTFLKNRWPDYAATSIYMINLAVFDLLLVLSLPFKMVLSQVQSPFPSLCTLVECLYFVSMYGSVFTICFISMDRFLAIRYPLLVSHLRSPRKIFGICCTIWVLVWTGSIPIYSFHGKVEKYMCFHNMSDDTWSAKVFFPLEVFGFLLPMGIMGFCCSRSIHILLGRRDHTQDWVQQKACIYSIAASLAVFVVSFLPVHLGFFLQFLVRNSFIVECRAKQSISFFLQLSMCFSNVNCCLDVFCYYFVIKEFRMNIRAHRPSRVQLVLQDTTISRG

[5] = biological target: T3, G-protein coupled receptor 55; test: Agonist activity at Prolink1-tagged human GPR55 receptor expressed in CHO cells assessed as induction of beta-arrestin recruitment at 10 uM after 90 mins by beta-galactosidase based topcount luminescence analysis relative to control; assay type: cell-based
In short: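 CHO cells stably expressing GPR55, β2-arrestin recruitment detected by enzyme complementation and luminescence. Compounds tested at 10 μM; effect normalized to signal from 1 μM LPI.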

[6] = biological target: T3, G-protein coupled receptor 55; test: Antagonist activity at Prolink1-tagged human GPR55 receptor expressed in CHO cells assessed as inhibition of lysophosphatidylinositol-induced beta arrestin recruitment after 90 mins by beta-galactosidase based topcount luminescence analysis; assay type: functional, cell-based
[7] = biological target: T3, G-protein coupled receptor 55; test: Antagonist activity at Prolink1-tagged human GPR55 receptor expressed in CHO cells assessed as inhibition of lysophosphatidylinositol-induced beta arrestin recruitment at 10 uM after 90 mins by beta-galactosidase based topcount luminescence analysis relative to control; assay type: functional, cell-based
In short: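 GPR55-expressing CHO cells, β-arrestin complementation luminescence. Percent inhibition by test compound at 10 μM of the response to 1 μM LPI.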

[8] = biological target: Cannabinoid receptor 1 (Homo sapiens) (UniProt P21554); test: Displacement of [3H]CP55,940 from human CB1 receptor expressed in CHO cell membranes after 2 hrs by liquid scintillation analysis
Cannabinoid receptor 1 (Homo sapiens), sequence (P21554 whole entry): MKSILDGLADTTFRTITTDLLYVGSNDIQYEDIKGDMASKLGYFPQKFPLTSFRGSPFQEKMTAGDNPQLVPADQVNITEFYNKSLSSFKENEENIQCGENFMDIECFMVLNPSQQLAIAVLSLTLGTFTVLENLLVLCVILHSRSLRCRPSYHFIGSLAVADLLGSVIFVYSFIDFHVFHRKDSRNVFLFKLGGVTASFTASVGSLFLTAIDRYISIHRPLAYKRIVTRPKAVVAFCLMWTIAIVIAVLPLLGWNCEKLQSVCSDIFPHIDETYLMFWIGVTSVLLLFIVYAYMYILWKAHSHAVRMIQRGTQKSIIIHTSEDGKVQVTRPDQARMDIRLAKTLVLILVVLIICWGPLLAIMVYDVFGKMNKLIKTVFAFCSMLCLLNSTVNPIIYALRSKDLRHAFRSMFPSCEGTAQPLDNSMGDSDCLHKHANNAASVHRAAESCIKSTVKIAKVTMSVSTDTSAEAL
In short: (§2)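 CB receptor radioligand binding: test compound at 10 μM single concentration, scored for displacement of a CB-specific radioligand and for any increase in bound radioligand.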

[9] = biological target: Cannabinoid receptor 2 (Homo sapiens) (UniProt P34972); test: Displacement of [3H]CP55,940 from human CB2 receptor expressed in CHO cell membranes after 2 hrs by liquid scintillation analysis; in short: as §2
Cannabinoid receptor 2 (Homo sapiens), sequence (P34972 whole entry): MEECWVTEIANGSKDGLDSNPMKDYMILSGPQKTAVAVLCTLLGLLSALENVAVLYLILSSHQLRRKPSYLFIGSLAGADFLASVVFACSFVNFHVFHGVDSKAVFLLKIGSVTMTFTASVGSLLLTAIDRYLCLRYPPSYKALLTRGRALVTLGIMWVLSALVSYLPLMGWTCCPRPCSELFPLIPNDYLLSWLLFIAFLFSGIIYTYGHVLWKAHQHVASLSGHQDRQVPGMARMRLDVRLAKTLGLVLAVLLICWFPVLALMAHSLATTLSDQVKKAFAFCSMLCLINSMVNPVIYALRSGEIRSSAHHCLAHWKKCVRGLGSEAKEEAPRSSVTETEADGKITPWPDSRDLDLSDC

[10] = biological target: T2, N-arachidonyl glycine receptor (Homo sapiens); test: as §1, with “recruitment by measuring maximum inhibition of 2-(3-(6-(4-chlorophenoxy)hexyloxy)benzylidene)-6,7-dihydro-2H-imidazo[2,1-b][1,3]thiazin-3(5H)-one at 1 uM” for “recruitment”; assay type: cell-based; settings: filed as agonist
In short: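 Human GPR18 stably expressed in CHO cells, β-arrestin enzyme complementation. Antagonist concentration-inhibition curves run against a fixed 1 μM agonist stimulus. IC50 and maximal inhibition derived from curves; means of three independent experiments, each in duplicate.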

[11] = biological target: T2, N-arachidonyl glycine receptor (Homo sapiens); test: Agonist activity at Prolink1-tagged human GPR18 receptor expressed in CHO cells assessed as effect on induction of beta-arrestin recruitment after 90 mins in presence of 3 to 20 uM […] antagonist 2-(3-(6-(4-chlorophenoxy)hexyloxy)benzylidene)-6,7-dihydro-2H-imidazo[2,1-b][1,3]thiazin-3(5H)-one by beta-galactosidase based topcount luminescence analysis; assay type: cell-based; settings: filed as agonist
[12] = biological target: T2, N-arachidonyl glycine receptor (Homo sapiens); test: Agonist activity at Prolink1-tagged human GPR18 receptor expressed in CHO cells assessed as increase in beta-arrestin recruitment at 1 uM in presence of THC at lower concentrations after 90 mins by beta-galactosidase based topcount luminescence analysis; assay type: cell-based; settings: filed as agonist
In short: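 GPR18-CHO β-arrestin recruitment assay. Fixed agonist at 1 μM combined with a THC concentration–response series. Means of three independent experiments in duplicate.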

[13] = biological target: T2, N-arachidonyl glycine receptor (Homo sapiens); test: Agonist activity at Prolink1-tagged human GPR18 receptor expressed in CHO cells assessed as induction of beta-arrestin recruitment after 90 mins in presence of 3 uM THC by beta-galactosidase based topcount luminescence analysis; assay type: cell-based
In short: (§3)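 β-Arrestin recruitment in CHO cells expressing human GPR18. Agonist concentration–response curves recorded in the presence of fixed Δ9-THC (3 μM or 10 μM). Means of three independent experiments, each in duplicate.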

[14] = biological target: T2, N-arachidonyl glycine receptor (Homo sapiens); test: Agonist activity at Prolink1-tagged human GPR18 receptor expressed in CHO cells assessed as induction of beta-arrestin recruitment after 90 mins in presence of 10 uM THC by beta-galactosidase based topcount luminescence analysis relative to control; assay type: cell-based; in short: as §3

Structure (SMILES) | pEC50 [1] | Activity [2] [%] | pIC50 [3] | pEC50 [4] | Activity [5] [%] | pIC50 [6] | inhibition [7] [%] | Activity [8] | Activity [9] | inhibition [10] [%] | Activity [11] | Activity [12] | Activity [13] | inhibition [14] | Activity ([2]; filed as agonist) [%]
Cn1c(=O)c2c(nc3n2CCCN3CCc2ccc(Cl)cc2)n(C)c1=O | < 5.00 | 14 | < 5.00 | < 5.00 | 10 | < 5.00 |  |  |  |  |  |  |  |  | 
CCCCCc1cc(O)c2c(c1)OC(C)(C)[C@@H]1CCC(C)=C[C@@H]21 [DRONABINOL] |  |  |  | < 5.00 | -4 |  |  |  |  |  |  |  |  |  | 
CCCCC/C=C\C/C=C\C/C=C\C/C=C\CCCC(=O)NCC(=O)O [ARACHIDONOYL GLYCINE] | < 5.00 |  | < 5.00 |  |  |  |  |  |  |  |  |  |  |  | 
CCCn1c(=O)c2c(nc3n2CCCN3CCc2c[nH]c3ccccc23)n(CCC)c1=O | < 5.00 | -12 | < 5.00 | < 5.00 |  | < 5.00 | -4 |  |  |  |  |  |  |  | 
Cn1c(=O)c2c(nc3n2CCCN3Cc2ccc(Cl)cc2)n(C)c1=O | < 5.00 | 6 | < 5.00 | < 5.00 | -9 | < 5.00 | 1 |  |  |  |  |  |  |  | 
C=C(C)[C@@H]1CCC(C)=C[C@H]1c1c(O)cc(O)cc1CCCCC | < 5.00 |  | < 5.00 | < 5.00 | 7 | < 5.00 | 33 |  |  |  |  |  |  |  | 
Cn1c(=O)c2c(nc3n2CCCCN3CCc2c[nH]c3ccccc23)n(C)c1=O |  |  |  | < 5.00 |  | < 5.00 |  |  |  |  |  |  |  |  | 
CCN(CC)CCN1CCCn2c1nc1c2c(=O)n(C)c(=O)n1C | < 5.00 | 39 | < 5.00 | < 5.00 | 4 | < 5.00 | -3 |  |  |  |  |  |  |  | 
Cn1c(=O)c2c(nc3n2CCCN3CCc2ccccc2)n(C)c1=O | < 5.00 | 2 | < 5.00 | < 5.00 | 16 | < 5.00 | -10 |  |  |  |  |  |  |  | 
COc1ccc(CCN2CCCn3c2nc2c3c(=O)n(C)c(=O)n2C)cc1 | < 5.00 | -2 | < 5.00 | < 5.00 | -6 | < 5.00 |  |  |  |  |  |  |  |  | 
CCCCCN1CCCn2c1nc1c2c(=O)n(C)c(=O)n1C | < 5.00 | -1 | < 5.00 | < 5.00 | 10 | < 5.00 |  |  |  |  |  |  |  |  | 
Cn1c(=O)c2c(nc3n2CCN3CCc2c[nH]c3ccccc23)n(C)c1=O |  |  |  | < 5.00 |  | < 5.00 |  |  |  |  |  |  |  |  | 
Cn1c(=O)c2c(nc3n2CCN3c2ccc(O)cc2)n(C)c1=O | < 5.00 | 22 | < 5.00 | < 5.00 | 13 | < 5.00 |  |  |  |  |  |  |  |  | 
Cn1c(=O)c2c(nc3n2CCCN3CCc2c[nH]c3ccccc23)n(C)c1=O | 6.25 |  |  | < 5.00 | -5 | < 5.00 | 20 | inactive | inactive | 65 | Active | Active | inactive | inactive | 
COc1ccc(CCN2CCCn3c2nc2c3c(=O)n(C)c(=O)n2C)cc1OC | < 5.00 | -39 | < 5.00 | < 5.00 | 15 | < 5.00 | 32 |  |  |  |  |  |  |  | 
CCN1CCCn2c1nc1c2c(=O)n(C)c(=O)n1C | < 5.00 | 2 | < 5.00 | < 5.00 | -16 | < 5.00 | 17 |  |  |  |  |  |  |  | 
CCCCN1CCCn2c1nc1c2c(=O)n(C)c(=O)n1C | < 5.00 | 26 | < 5.00 | < 5.00 | -4 | < 5.00 | 34 |  |  |  |  |  |  |  | 
COCCN1CCCn2c1nc1c2c(=O)n(C)c(=O)n1C | < 5.00 |  | < 5.00 | < 5.00 | 18 | < 5.00 | -4 |  |  |  |  |  |  |  | 40
